Reference: ChEMBL document CHEMBL2046427, “Nonhematotoxic naphthalene diimide modified by polyamine: synthesis and biological evaluation” (J Med Chem, 2012)
The source made the active and inactive calls. The calls are words filed in the database; no cut-off is given here.

Assays:
[1] = test system: HepG2; assay: Cytotoxicity against human HepG2 cells after 48 hrs by MTT assay; type: functional, cell-based; conditions: HepG2, 48 h
Method in brief: (§1)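 MTT conversion assay at 37 °C, 5% CO₂. […] Inhibition relative to untreated cells as 100%; IC50 by linear regression, mean of three independent experiments.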

[2] = test system: MDA-MB-231; assay: Cytotoxicity against human MDA-MB-231 cells after 48 hrs by MTT assay; type: functional, cell-based; conditions: MDA-MB-231, 48 h; method in brief: as §1
[3] = test system: HCT-116; assay: Cytotoxicity against human HCT116 cells after 48 hrs by MTT assay; type: functional, cell-based; conditions: HCT-116, 48 h; method in brief: as §1
[4] = test system: HepG2; assay: Cytotoxicity against human HepG2 cells assessed as cell nuclear shrinkage after 48 hrs by Hoechst 33342-based fluorescence-based high-content screening assay; type: functional
Method in brief: (§2)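 HepG2 seeded 5 × 10³/well; after 12 h treated at 1, 5, 10, 15 and 30 μM for 48 h. Multiparameter cytotoxicity kit staining imaged by high-content screening: Hoechst 33342 for nuclear morphology, permeability dye (green nuclei) for membrane integrity, mitochondrial potential dye, and a weak-base dye for lysosomal mass/pH.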

[5] = test system: HepG2; assay: Cytotoxicity against human HepG2 cells assessed as mitochondrial permeability augmentation after 48 hrs by fluorescence-based high-content screening assay; type: functional, cell-based; method in brief: as §2
[6] = test system: HepG2; assay: Cytotoxicity against human HepG2 cells assessed as decrease in mitochondrial membrane potential after 48 hrs by fluorescence-based high-content screening assay; type: functional, cell-based; method in brief: as §2
[7] = test system: HepG2; assay: Cytotoxicity against human HepG2 cells assessed as acruement in lysosomal mass/pH after 48 hrs by fluorescence-based high-content screening assay; type: functional, cell-based; method in brief: as §2
[8] = test system: HepG2; assay: Cytotoxicity in human HepG2 cells assessed as loss of cell membrane integrity at 10 uM after 48 hrs by fluorescence-based high-content screening assay; type: functional
[9] = test system: HepG2; assay: Cytotoxicity in human HepG2 cells assessed as gain in lysosomal mass/pH at 10 uM after 48 hrs by fluorescence-based high-content screening assay; type: functional, cell-based
[10] = test system: HepG2; assay: Cytotoxicity in human HepG2 cells assessed as mitochondrial membrane damage at 10 uM after 48 hrs by fluorescence-based high-content screening assay; type: functional, cell-based
[11] = test system: HepG2; assay: Cytotoxicity in human HepG2 cells assessed as decrease in mitochondrial membrane potential at 10 uM after 48 hrs by fluorescence-based high-content screening assay; type: functional, cell-based
[12] = test system: HepG2; assay: Induction of apoptosis in human HepG2 cells assessed as phosphatidylserine externalisation at 10 uM after 48 hrs by annexinV/FITC-based high-content screening assay; type: functional, cell-based
Method in brief: (§3)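 HepG2 in 24-well plates treated at 10 μM for 48 h, harvested and stained with annexin V–FITC/propidium iodide kit or cleaved caspase 3 indirect immunofluorescence. Imaging by high-content screening with target-activation analysis; comparison against control.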

[13] = test system: HepG2; assay: Induction of apoptosis in human HepG2 cells assessed as caspase 3 activation at 10 uM after 48 hrs by indirect immunofluorescence method; type: functional, cell-based; method in brief: as §3
[14] = test system: HepG2; assay: Induction of apoptosis in human HepG2 cells assessed as reactive oxygen species generation at 10 uM after 48 hrs by […]-based staining; type: functional, cell-based
Method in brief: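 HepG2 given 10 μM for 48 h; intracellular ROS by DCFH-DA staining imaged by high-content screening, compared with untreated control.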

[15] = test system: H22; assay: Antitumor activity against mouse H22 cells xenografted in Kunming mouse assessed as tumor growth inhibition at 0.2 mg/kg, iv administered on day 8 post-tumor injection for 7 days measured on day 16 relative to vehicle treated control; type: functional; conditions: read-out: GI
Method in brief: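 Male Kunming mice, 5 weeks, 18−22 g, injected sc with 2 × 10⁶ H22 cells. From day 8, randomized groups got caudal vein injection (0.2 or 5 mg/kg, or physiologic saline) for 7 consecutive days. On day 16 tumours excised and weighed; inhibitory rate (%) = [(A − B)/A] × 100 using mean tumour weights of control (A) and treated (B). Tumours formalin-fixed, H&E-stained.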

[16] = test system: H22; assay: Antitumor activity against mouse H22 cells xenografted in Kunming mouse assessed as decrease in cell survival at 0.2 mg/kg, iv administered on day 8 post-tumor injection for 7 days measured on day 16 by hematoxylin and eosin staining relative to vehicle treated control; type: functional, organism-based; set-up: dose 0.2 mg/kg
[17] = test system: H22; assay: Antitumor activity against mouse H22 cells xenografted in Kunming mouse assessed as median survival time at 0.2 […], iv administered 24 hrs post-tumor injection for 7 days (reference value: 12.7 +/- 2.5 days); type: functional
Method in brief: (§4)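 Kunming mice bearing H22 cells; iv (caudal vein) dosing or physiologic saline control started 24 h after inoculation and given for 7 consecutive days. Median survival time recorded per group; activity judged as increase in lifespan versus saline control.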

[18] = test system: H22; assay: Antitumor activity against mouse H22 cells xenografted in Kunming mouse assessed as median survival time at 0.2 […], iv administered 24 hrs post-tumor injection for 7 days relative to vehicle treated control; type: functional; method in brief: as §4
[19] = test system: H22; assay: Antimetastatic activity against mouse H22 cells xenografted in Kunming mouse assessed as decrease in lung tumor burden at 0.2 mg/kg, iv administered on day 11 post-tumor injection for 7 days measured on day 18 relative to vehicle treated control; type: functional, organism-based; set-up: dose 0.2 mg/kg
[20] = test system: H22; assay: Antimetastatic activity against mouse H22 cells xenografted in Kunming mouse assessed as decrease in lung metastasis focuses at 0.2 mg/kg, iv administered on day 11 post-tumor injection for 7 days measured on day 18 relative to vehicle treated control; type: functional, organism-based; set-up: dose 0.2 mg/kg
[21] = test system: H22; assay: Antimetastatic activity against mouse H22 cells xenografted in Kunming mouse assessed as tumor weight at 0.2 mg/kg, iv administered on day 11 post-tumor injection for 7 days measured on day 18 (reference value: 0.34 +/- 0.15 g); type: functional
[22] = test system: Mus musculus; assay: Toxicity in mouse H22 cells bearing Kunming mouse assessed as weight loss at 0.2 mg/kg, iv administered for 7 days measured on day 8 relative to vehicle treated control; type: organism-based; set-up: dose 0.2 mg/kg, route intravenous; conditions: in vivo, 168 h
Method in brief: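 Body weight tracked during 7 consecutive days of daily iv dosing in tumour-bearing Kunming mice, with saline controls; animals killed on day 8.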

[23] = test system: Mus musculus; assay: Toxicity in mouse H22 cells bearing Kunming mouse assessed as decrease in platelet number at 0.2 mg/kg, iv administered for 7 days measured on day 8 relative to vehicle treated control; type: organism-based; set-up: dose 0.2 mg/kg, route intravenous; conditions: in vivo, 168 h
Method in brief: (§5)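 Tumour-bearing Kunming mice (10/group) dosed iv daily for 7 days, then killed on day 8. Blood and bone marrow counted on a Coulter counter for platelets, RBC, WBC and marrow cells. Spleen and thymus weighed; organ index (%) = (organ weight/body weight) × 100. Mean ± SD; Student's t test or ANOVA with q test versus saline.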

[24] = test system: Mus musculus; assay: Toxicity in mouse H22 cells bearing Kunming mouse assessed as decrease in red blood cells number at 0.2 mg/kg, iv administered for 7 days measured on day 8 relative to vehicle treated control; type: organism-based; set-up: dose 0.2 mg/kg, route intravenous; conditions: in vivo, 168 h; method in brief: as §5
[25] = test system: Mus musculus; assay: Toxicity in mouse H22 cells bearing Kunming mouse assessed as decrease in white blood cells number at 0.2 mg/kg, iv administered for 7 days measured on day 8 relative to vehicle treated control; type: organism-based; set-up: dose 0.2 mg/kg, route intravenous; conditions: in vivo, 168 h; method in brief: as §5
[26] = test system: Mus musculus; assay: Hematotoxicity in mouse H22 cells bearing Kunming mouse assessed as decrease in bone marrow cell numbers at 0.2 mg/kg, iv administered for 7 days measured on day 8 relative to vehicle treated control; type: organism-based; set-up: dose 0.2 mg/kg, route intravenous; conditions: in vivo, 168 h; method in brief: as §5
[27] = test system: Mus musculus; assay: Toxicity in mouse H22 cells bearing Kunming mouse assessed as change in spleen index number at 0.2 mg/kg, iv administered for 7 days measured on day 8 relative to vehicle treated control; type: organism-based; set-up: dose 0.2 mg/kg, route intravenous; conditions: in vivo, 168 h; method in brief: as §5
[28] = test system: Mus musculus; assay: Toxicity in mouse H22 cells bearing Kunming mouse assessed as change in thymus index number at 0.2 mg/kg, iv administered for 7 days measured on day 8 relative to vehicle treated control; type: organism-based; set-up: dose 0.2 mg/kg, route intravenous; conditions: in vivo, 168 h; method in brief: as §5
[29] = test system: Mus musculus; assay: Toxicity in mouse H22 cells bearing Kunming mouse assessed pathological changes in spleen at 0.2 mg/kg, iv administered for 7 days measured on day 8 by hematoxylin and eosin staining relative to vehicle treated control; type: organism-based; set-up: dose 0.2 mg/kg, route intravenous; conditions: in vivo, 168 h
[30] = test system: Mus musculus; assay: Toxicity in mouse H22 cells bearing Kunming mouse assessed pathological changes in heart at 0.2 mg/kg, iv administered for 7 days measured on day 8 by hematoxylin and eosin staining relative to vehicle treated control; type: organism-based; set-up: dose 0.2 mg/kg, route intravenous; conditions: in vivo, 168 h
[31] = test system: Mus musculus; assay: Toxicity in mouse H22 cells bearing Kunming mouse assessed pathological changes in liver at 0.2 mg/kg, iv administered for 7 days measured on day 8 by hematoxylin and eosin staining relative to vehicle treated control; type: organism-based; set-up: dose 0.2 mg/kg, route intravenous; conditions: in vivo, 168 h
[32] = test system: Mus musculus; assay: Toxicity in mouse H22 cells bearing Kunming mouse assessed pathological changes in lung at 0.2 mg/kg, iv administered for 7 days measured on day 8 by hematoxylin and eosin staining relative to vehicle treated control; type: organism-based; set-up: dose 0.2 mg/kg, route intravenous; conditions: in vivo, 168 h
[33] = test system: Mus musculus; assay: Toxicity in mouse H22 cells bearing Kunming mouse assessed pathological changes in kidney at 0.2 mg/kg, iv administered for 7 days measured on day 8 by hematoxylin and eosin staining relative to vehicle treated control; type: organism-based; set-up: dose 0.2 mg/kg, route intravenous; conditions: in vivo, 168 h
[34] = test system: Mus musculus; assay: Toxicity in mouse H22 cells bearing Kunming mouse assessed pathological changes in brain at 0.2 mg/kg, iv administered for 7 days measured on day 8 by hematoxylin and eosin staining relative to vehicle treated control; type: organism-based; set-up: dose 0.2 mg/kg, route intravenous; conditions: in vivo, 168 h

Compound `Cl.NCCCNCCCCNCCCN1C(=O)c2ccc3c4c(ccc(c24)C1=O)C(=O)N(CCCNCCCCNCCCN)C3=O` has an IC50 [1] of 1220 nM, an IC50 [2] of 450 nM and an IC50 [3] of 130 nM. The Activity [4] was “Dose-dependent effect”, the Activity [5] was “Dose-dependent effect” and the Activity [6] was “Dose-dependent effect”. For the same compound, the Activity [7] was “Dose-dependent effect”, the Activity [8] was “Active” and the Activity [9] was “Active”. For the same compound, the Activity [10] was “Active”, the Activity [11] was “Active” and the Activity [12] was “Active”. The Activity [13] was “Active”, the Activity [14] was “Active” and the inhibition in vivo at 0.2 mg/kg [15] was 51.8%. For the same compound, the Activity [16] was “Active”, the MST [17] was 29.8 days and the Ratio [18] was 2.3. For the same compound, the Activity [19] was “Active”, the Activity [20] was “Active” and the Activity [21] was 0.17 g. The Activity [22] was “Non-toxic”, the Activity [23] was “Non-toxic” and the Activity [24] was “Non-toxic”. For the same compound, the Activity [25] was “Non-toxic”, the Activity [26] was “Non-toxic” and the Activity [27] was “Non-toxic”. The Activity [28] was “Non-toxic”, the Activity [29] was “Non-toxic” and the Activity [30] was “Non-toxic”. For the same compound, the Activity [31] was “Non-toxic”, the Activity [32] was “Non-toxic” and the Activity [33] was “Non-toxic”. For the same compound, the Activity [34] was “Non-toxic”.
